# Key:
# HeLa = experiment: In vitro anticellular activity against HeLa S3 cells; format: functional, cell-based; conditions: Homo sapiens
# In short: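 HeLa S3 cells seeded in 96-well plates on day 0, then exposed to compound for 1 h on day 1. Anticellular activity determined by a previously described method.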
# CCRF S-180 [1] = experiment: Effective dose that gave 50 percent inhibition of sarcoma 180 tumor growth in ddY mice; format: functional; conditions: Mus musculus
# In short: (§1)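 Sarcoma 180 cells implanted subcutaneously in the axillary region of ddY mice on day 0. Compounds given intravenously on day 1. Tumor volume determined by a previously described method and expressed as treated/control. ED50 is the dose giving 50% inhibition of tumor growth, taken from the dose–response curve. Optimal dose also recorded.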
# CCRF S-180 [2] = experiment: Optimal dose against sarcoma 180 tumor in ddY mice; format: functional, Mus musculus; in short: as §1
# CCRF S-180 [3] = experiment: Treated versus control value of tumor volume was measured in ddY mice; format: functional, Mus musculus; in short: as §1
SMILES,IC50 (HeLa) [nM],ED50 (CCRF S-180 [1]) [mg/kg],OD (CCRF S-180 [2]) [mg/kg],T/C (CCRF S-180 [3])
COC1=C(CC(C)C)C(=O)C2=C(C1=O)[C@@H](COC(N)=O)[C@@]1(OC)[C@H]3N[C@H]3CN21,200,–,–,–
CCCCCC1=C(N)C(=O)C2=C(C1=O)N1C[C@@H]3N[C@@H]3[C@]1(OC)[C@@H]2COC(N)=O,> 10000,–,–,–
CO[C@@]12[C@H](COC(N)=O)C3=C(C(=O)C(CC[N+](=O)[O-])=C(N)C3=O)N1C[C@@H]1N[C@@H]12,1500,8,15,0.44
CCCCCC1=C(OC)C(=O)C2=C(C1=O)N1C[C@H]3[C@H](N3C)[C@]1(O)[C@H]2COC(N)=O (stereo partly specified),3100,–,20,0.79
CCC1=C(N)C(=O)C2=C(C1=O)N1C[C@H]3[C@H](N3C)[C@]1(OC)[C@@H]2COC(N)=O (stereo partly specified),–,–,46,1.02
CO[C@@]12[C@H](COC(N)=O)C3=C(C(=O)C(CC(C)C)=C(N)C3=O)N1C[C@@H]1N[C@@H]12,> 10000,–,46,0.78
CCCCCCCCCCCC1=C(N)C(=O)C2=C(C1=O)N1C[C@@H]3N[C@@H]3[C@]1(OC)[C@@H]2COC(N)=O,> 10000,–,–,–
CCC1=C(OC)C(=O)C2=C(C1=O)N1C[C@H]3[C@H](N3C)[C@]1(O)[C@H]2COC(N)=O (stereo partly specified),300,14,30,0.39
C=CCC1=C(N)C(=O)C2=C(C1=O)N1C[C@@H]3N[C@@H]3[C@]1(OC)[C@@H]2COC(N)=O,10000,–,–,–
COC1=C(Cc2ccccc2)C(=O)C2=C(C1=O)[C@@H](COC(N)=O)[C@@]1(OC)[C@H]3N[C@H]3CN21,63,23,30,0.43
CCCCCCCCCCCCCCCCCCCC1=C(N)C(=O)C2=C(C1=O)N1C[C@@H]3N[C@@H]3[C@]1(OC)[C@@H]2COC(N)=O,9000,–,–,–
CO[C@@]12[C@H](COC(N)=O)C3=C(C(=O)C(Cc4ccccc4)=C(N)C3=O)N1C[C@@H]1N[C@@H]12,> 10000,–,–,–
CCC1=C(N)C(=O)C2=C(C1=O)N1C[C@H]3[C@H](N3C)[C@]1(O)[C@H]2COC(N)=O (stereo partly specified),> 10000,–,20,0.8
CCC1=C(N)C(=O)C2=C(C1=O)N1C[C@@H]3N[C@@H]3[C@]1(OC)[C@@H]2COC(N)=O.ClC(Cl)Cl,> 10000,38,46,0.42
COC1=C(Cc2ccccc2)C(=O)C2=C(C1=O)[C@H](COC(N)=O)[C@@]1(O)[C@@H]3[C@H](CN21)N3C (stereo partly specified) [6-BENZYL-6-DEMETHYLMITOMYCIN B],520,37,46,0.41
COC1=C(CC(C)C)C(=O)C2=C(C1=O)[C@H](COC(N)=O)[C@@]1(O)[C@@H]3[C@H](CN21)N3C (stereo partly specified) [6-DEMETHYL-6-(2-METHYLPROPYL)MITOMYCIN B],6100,–,20,0.71
CCC1=C(OC)C(=O)C2=C(C1=O)N1C[C@@H]3N[C@@H]3[C@]1(OC)[C@@H]2COC(N)=O [6-DEMETHYL-6-ETHYLMITOMYCIN A],17,2.8,7.4,0.1
CCCCCCCCCCCCCCCCCCCC1=C(OC)C(=O)C2=C(C1=O)N1C[C@@H]3N[C@@H]3[C@]1(OC)[C@@H]2COC(N)=O [6-DEMETHYL-6-N-NONADECYLMITOMYCIN A],7300,–,46,0.69
CCCCCC1=C(OC)C(=O)C2=C(C1=O)N1C[C@@H]3N[C@@H]3[C@]1(OC)[C@@H]2COC(N)=O [6-DEMETHYL-6-N-PENTYLMITOMYCIN A],87,19,30,0.37
CCCCCCCCCCCC1=C(OC)C(=O)C2=C(C1=O)N1C[C@@H]3N[C@@H]3[C@]1(OC)[C@@H]2COC(N)=O [6-DEMETHYL-6-N-UNDECYLMITOMYCIN A],640,–,20,0.8
COC1=C(C)C(=O)C2=C(C1=O)[C@@H](COC(N)=O)[C@@]1(OC)[C@H]3N[C@H]3CN21 [MITOMYCIN A],–,1.3,1.8,0.2
CO[C@@]12[C@H](COC(N)=O)C3=C(C(=O)C(C)=C(N)C3=O)N1C[C@@H]1N[C@@H]12 [MITOMYCIN],590,1.7,6,0.26

# Reference: ChEMBL document CHEMBL1127845, “Synthesis and antitumor activity of novel 6-alkyl-6-demethylmitomycins” (J Med Chem, 1994)
